hDAT+cocaine: changed hDAT dopamine uptake under cocaine IC80, either direction, primary screen, cocaine antagonist project, cell-based, LLC-PK1 hDAT, [14C]-dopamine uptake, MLSMR; LLC-PK1 hDAT cells, [14C]-dopamine uptake with cocaine IC80; actives deviate in either direction; B-score at 10 µM; 110,000 tested, 1.3% active; AID 449768, 2010;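 active = Z score or B-score, a plate-position-corrected score, falls beyond the plate's 99.7% confidence bounds, in either direction; inactive = both scores lie inside the 99.7% bounds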;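 also: scored against the spread of the other compound wells on the same plate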
Target sequence (Q01959 whole entry, looked up): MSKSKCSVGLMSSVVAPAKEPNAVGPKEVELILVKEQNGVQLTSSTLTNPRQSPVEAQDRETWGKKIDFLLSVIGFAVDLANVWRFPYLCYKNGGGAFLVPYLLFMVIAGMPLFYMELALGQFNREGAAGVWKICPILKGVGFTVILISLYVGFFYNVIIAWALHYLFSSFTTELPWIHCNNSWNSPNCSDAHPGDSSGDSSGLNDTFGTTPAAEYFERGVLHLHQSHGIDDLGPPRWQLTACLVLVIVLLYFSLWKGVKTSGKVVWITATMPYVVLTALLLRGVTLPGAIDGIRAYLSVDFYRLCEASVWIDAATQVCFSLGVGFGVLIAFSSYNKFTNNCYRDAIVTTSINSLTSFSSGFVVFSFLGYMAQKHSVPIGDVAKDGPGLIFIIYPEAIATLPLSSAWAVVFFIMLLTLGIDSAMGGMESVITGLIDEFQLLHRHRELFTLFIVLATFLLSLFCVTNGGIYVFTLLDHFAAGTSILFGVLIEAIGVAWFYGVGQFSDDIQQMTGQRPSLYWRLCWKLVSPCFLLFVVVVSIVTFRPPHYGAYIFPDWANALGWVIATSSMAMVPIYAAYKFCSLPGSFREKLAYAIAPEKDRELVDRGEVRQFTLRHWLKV
Measles CPE: compounds protecting cells from measles virus cytopathic effect, primary screen, measles RdRp inhibitor project, single point, MLSMR library, absorbance; Measles virus-infected cells, CPE protection; protection (pct of control), % at 4 µM; 140,000 tested, 1.5% active; AID 841, 2007; in the data active = protection mostly above about 24%, no sharp cut-off; inactive = mostly below about 26%
Phagocytosis inh: inhibitors of macrophage phagocytosis, primary screen, imaging, J774A.1 cells, IgG beads; J774A.1 macrophage IgG-bead phagocytosis; inhibition, % at 5 µM; 110,000 tested, 0.07% active;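 active = inhibition above the mean of the plate negative controls plus 5 SD, cut at about 13% in these data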;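 also: phagocytic index as fraction of beads internalized from green versus red external bead signal; plate controls were DMSO negative control for no effect and cytochalasin-D positive control for full effect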
Cav3 T inh: Cav3.2 calcium influx blockers – cell-based, Fluo-4 calcium fluorescence, FDSS, MLSMR library, primary screen; Voltage-dependent T-type calcium channel subunit alpha-1H (Homo sapiens), O95180; Cav3.2-expressing cells; active compounds read low; B-score at 10 µM; 100,000 tested, 4% active; AID 449739, 2010;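 active = single-dose well whose peak fluorescence ratio is a statistical outlier from its plate by either plate-standardised score or position-corrected B-score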
PTK2B oligo ant: antagonists of Pyk2 self-association, primary screen, Q293 cells, FERM NanoBiT luminescence, HTS; Protein-tyrosine kinase 2-beta (Homo sapiens), Q14289; active compounds read low; z-score (the deposit names both 25 µM and 10 µM); 99,000 tested, 0.83% active; AID 1347419, 2020;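 active = Z-score of -3 or lower, scaled per plate to the spread of control and sample wells; inactive = z-score above -3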;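 also: negative z-score means lost luminescence so less FERM oligomerization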
HIV Rev-RRE inh: HIV-1 Rev-RRE binding inhibitors, primary screen, biochemical, FRET, protein-RNA interaction. P05866. Rev peptide-RRE RNA binding. inhibition, % at 8 µM. 97,000 tested, 0.79% active. AID 704, 2007;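 active = inhibition above the screen-wide mean plus 3 SD, cut at about 35% in these data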;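 also: 0% = median DMSO wells and 100% = median Neomycin B control wells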
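Material: labelled RRE RNA duplex and labelled Rev peptide / Buffer or medium: HEPES pH 7.5 salt buffer with EDTA / Compound dosing: single point, 8 µM final nominal compound concentration / Benchmarks: DMSO low control, neomycin B high control / Timing: 5 min preincubation and 15 min binding, 25 °C / Technique: FRET fluorescence readout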
The depositor's hits bear a star; / = not tested or not shown. The list is not random: actives were taken first. Their share in the collection is about 5.9%.

SMILES	hDAT+cocaine	Measles CPE	Phagocytosis inh	Cav3 T inh	PTK2B oligo ant	HIV Rev-RRE inh
CC(CCc1ccccc1)NC(=O)COc1ccc(S(=O)(=O)N2CCOCC2)cc1[N+](=O)[O-] (stereo not given)	/	7	0	/	/	/
Cc1cc(Nc2cnc3ccccc3n2)n(-c2ccccc2)n1	0.41	5	/	-4.6*	-0.54	2
Cc1ccc(Cn2nnc3c(=O)n(Cc4cc(C)ccc4C)cnc32)cc1	-0.19	10	/	-0.57	-1.4	12
COCC(C)Nc1ncnc2c1cnn2-c1ccc(Cl)cc1 (stereo not given)	2.7*	5	/	-0.46	-2.1	3
CCOc1cc(C(=O)Nc2cc(C)ccn2)cc(OCC)c1OCC	3*	19	0	-0.95	-0.59	-1
COC(=O)NNC(=O)Cc1cccc2ccccc12	/	19	-3	/	/	/
CCCCCCCCC(=O)Nc1cc(C)ccc1OC	-7.9*	7	/	-1.4	-1.6	10
O=C(COC(=O)C1CCN(S(=O)(=O)c2ccc3c(c2)OCCO3)CC1)Nc1ccc(C(F)(F)F)cc1	/	4	-6	/	/	/
COc1ccc(OC)c(NS(=O)(=O)c2ccc(NC(=O)c3ccc(NS(C)(=O)=O)cc3)cc2)c1	/	17	-5	/	/	/
O=C1C2C3CC(C(Br)C3Br)C2C(=O)N1c1ccccn1 (stereo not given)	-7.9*	23	/	1	0.67	3
Cc1ccc(NC(=S)NCc2cccs2)c(C)c1	0.074	25	0	-1.5	0.33	4
COc1ccc(C(=O)C(C)Oc2cccc(NC(=O)c3cccc([N+](=O)[O-])c3)c2)cc1 (stereo not given)	/	40	-2	/	/	/
CCOc1ccc2nc(SCC(=O)N3CCCc4ccccc43)sc2c1	1.8	13	/	-4.7*	-0.38	8
O=C(CCCO)CCCCCCCCC[C@H]1N[C@H](CO)[C@@H](O)[C@@H]1O	-0.84	7	/	0.69	/	/
Cc1ccccc1NCCNc1ccccc1C	0.48	17	-1	-0.54	-0.17	0
COc1ccc([N+](=O)[O-])cc1NC(=O)c1ccc(C)o1	/	9	-6	/	/	/
CCn1c(CNC(=O)c2ccco2)nnc1SCC(=O)Nc1cc(C(F)(F)F)ccc1Cl	0.51	3	0	-4.5*	-0.25	9
CC1CCCN(c2nc3c(c(=O)[nH]c(=O)n3C)n2CCCc2ccccc2)C1 (stereo not given)	0.54	42*	0	-5.6*	/	/
CCOC(=O)Cn1c(=NC(=O)CSC(C)=O)sc2cc(F)ccc21	-1.2	3	0	-7.5*	/	1
CC1=NN(Cc2ccccc2)C(=O)/C1=C\c1ccc(N(C)C)cc1	-1.7	7	-2	-0.059	-0.09	7
O=C(CSCCO)Nc1ccc(C2CCCCC2)cc1	3.1*	9	-1	-0.64	0.21	/
Cc1ccccc1SCC(=O)Nc1cccc(C#N)c1	0.55	8	0	-2	0.62	-8
CC(C)(C)c1ccc(OCCNC(=O)Cc2ccc(F)cc2)cc1	/	28	/	/	/	/
Nc1c(C(=O)Nc2ccc(Br)cc2)sc2nc(-c3ccco3)ccc12	1.5	/	-1	-1	0.92	46*
COc1c(N2CCN(C(=S)Nc3ccccc3)C(C)C2)c(F)cc2c(=O)c(C(=O)O)cn(C3CC3)c12 (stereo not given)	1.1	5	/	/	/	-4
SMILES	hDAT+cocaine	Measles CPE	Phagocytosis inh	Cav3 T inh	PTK2B oligo ant	HIV Rev-RRE inh
COC(=O)c1[nH]c2ccc(Br)cc2c1NC(=O)CN1CCN(C2CCCCC2)CC1	2.9*	5	/	2.6	0.63	9
Cc1cccc2cc(CN(Cc3ccco3)C(=O)Nc3cccc(C#N)c3)c(Cl)nc12	-0.68	18	/	-4.5*	-1.4	0
Cn1cc(Cl)c(C(=O)OCC(=O)Nc2nc(-c3ccc(Br)cc3)cs2)n1	-0.5	10	/	-5.9*	-0.71	-5
COC(=O)C1=C(C)NC2=C(C(=O)CCC2)C1c1cn(Cc2ccc(Cl)cc2Cl)nc1-c1ccccc1 (stereo not given)	1.3	8	1	-7.3*	-2.2	-4
COc1ccc(-n2c(Cc3cccn3C)nnc2SCC(=O)Nc2ccc(C)cc2C)cc1	-0.61	2	0	-6.3*	/	/
Cc1ccc(C(=O)N/C(=C\c2sccc2C)C(=O)NCc2ccncc2)cc1	/	6	-7	/	/	/
CCCC[C@H]1C2=C3[C@@H](CC(C(=O)OC)=C[C@@H](C(=O)OC)[C@H]3C(C)(C)C2=O)n2c(=O)n(-c3ccccc3)c(=O)n21	0.87	/	/	-0.44	/	/
CC(=O)c1c(O)c(C)c(-c2ccccc2)n(-c2ccccc2)c1=O	-0.0085	25	/	-3.6*	0.22	-1
COc1ccc(C2CC(=O)c3cnc(NC(=O)c4ccccc4)nc3C2)c(OC)c1 (stereo not given)	1.1	3	2	-3.3*	2.4	5
COc1cc(Cl)c(S(=O)(=O)NCc2ccccn2)cc1Cl	-1.6	1	/	1.5	-0.03	5
Cc1cccc(CN2C[C@]34CC[C@@H](C[C@@H]3S2(=O)=O)O4)c1	-0.054	/	/	1.4	/	/
CCOC(=O)c1c(C)[nH]c(C)c1C(=O)Cn1nnc(-c2ccccc2C)n1	1.1	31	/	-10*	-1.8	13
CC(=O)Nc1ccc(NC(=O)C(C)c2cccc(C(=O)c3ccccc3)c2)cc1 (stereo not given)	/	2	-5	/	/	/
CCc1ccc2nc(SCC(=O)N3CCCCC3)c(C#N)cc2c1	-0.061	6	/	-0.91	-1.6	12
CCc1ccc(NC(=O)CNC(=O)c2cn(-c3ccccc3OC)c(=O)c3ccccc23)cc1	1.9	14	1	-4.2*	-1.3	3
CCN(CC)C(=O)CSc1nc2c(sc(=S)n2CC)c(=O)n1-c1ccccc1	0.83	5	-1	0.16	-0.47	2
COc1ccc(Cl)cc1N(CC(=O)Nc1cccc(SC)c1)S(C)(=O)=O	-0.043	4	-1	-2.8	-2.2	10
CCOC(=O)c1cccc(NC(=O)c2ccc(N(C)C)cc2)c1	/	5	2	/	/	/
O=C(N/N=C/c1ccco1)Nc1ccccc1	/	12	-11	/	0.27	/
Cc1ccc(S(=O)(=O)Nc2nc3ccccc3s2)cc1	0.0056	23	0	-2.3	-0.44	0
COc1ccc(OC)c(NC(=S)N2CCN(c3ccccn3)CC2)c1	-8.8*	27	2	1.2	-0.01	2
CCc1cc2c(=O)n(Cc3ccco3)c(SCC(=O)N3CCCc4ccccc43)nc2s1	-0.44	16	0	-5.3*	-0.24	7
O=C(CCS(=O)(=O)c1cccc2nsnc12)NC1CCCCCC1	0.58	25	/	0.13	0.44	1

From PubChem BioAssay
